In ChEMBL document CHEMBL1127335, “Inhibitors of acyl-CoA: cholesterol O-acyl transferase (ACAT) as hypocholesterolemic agents. 6. The first water-soluble ACAT inhibitor with lipid-regulating activity” (J Med Chem, 1994):

Key:
[1] = tested on: Rattus norvegicus; assay: Chronic effect on preestablished dyslipidemia in rats for total cholesterol at 3 mg/kg of compound was determined; assay type: functional
How it was run: (§1)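 Plasma total cholesterol measured; HDL-C separated by dextran sulfate precipitation of whole plasma, nonHDL-C derived. n = 5/group, mean ± SEM, % change versus PCC-fed controls; chow-fed controls included.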

[2] = species on record: Rattus norvegicus; assay: Dose required to lower the plasma cholesterol by 50% in rats was determined; assay type: functional
How it was run: (§2)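 Acute model in rats: one dose given, then ad libitum overnight feeding of chow supplemented with peanut oil (5.5%), cholesterol (1.5%) and cholic acid (0.5%). Plasma cholesterol measured; n = 5/group; mean ± SEM; percent change relative to PCC-fed controls. ED50 is the dose that lowers plasma cholesterol by 50%.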

[3] = tested on: Rattus norvegicus; assay: Chronic effect on preestablished dyslipidemia in rats for HDL-C at 1 mg/kg of compound was determined; assay type: functional; how it was run: as §1
[4] = tested on: Caco-2; assay: Activity of compound in an intestine model using Caco-2 cells; assay type: functional, cell-based; details: Homo sapiens, Caco-2, Intestine
How it was run: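 CaCo-2 intestinal cells incubated with radiolabeled oleic acid in the presence of test agent; ACAT activity in intact cells read as oleate incorporation into cholesteryl esters, with triglyceride and phospholipid incorporation also followed up to 100 µM. IC50 averaged over three separate experiments.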

[5] = tested on: Rattus norvegicus; assay: Chronic effect on preestablished dyslipidemia in rats for nonHDL-C at 30 mg/kg of compound was determined; assay type: functional; how it was run: as §1
[6] = tested on: Rattus norvegicus; assay: Chronic effect on preestablished dyslipidemia in rats for nonHDL-C at 1 mg/kg of compound was determined; assay type: functional; how it was run: as §1
[7] = tested on: Rattus norvegicus; assay: Chronic effect on preestablished dyslipidemia in rats for HDL-C at 10 […] of compound was determined; assay type: functional; how it was run: as §1
[8] = tested on: Rattus norvegicus; assay: Chronic effect on preestablished dyslipidemia in rats for total cholesterol at 1 mg/kg of compound was determined; assay type: functional; how it was run: as §1
[9] = tested on: Rattus norvegicus; assay: Chronic effect on preestablished dyslipidemia in rats for HDL-C at 0.3 mg/kg of compound was determined; assay type: functional; how it was run: as §1
[10] = tested on: Rattus norvegicus; assay: Chronic effect on preestablished dyslipidemia in rats for total cholesterol at 30 mg/kg of compound was determined; assay type: functional; how it was run: as §1
[11] = Partition coefficient was measured by the shake flask method at pH 7.4.; assay type: physicochemical; details: octanol/water
How it was run: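 Log P determined by shake-flask partitioning at pH 7.4.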

[12] = tested on: Rattus norvegicus; assay: […] activity in rats at a dose of 3 mg/kg of compound was determined; assay type: functional; how it was run: as §2
[13] = tested on: Rattus norvegicus; assay: Chronic effect on preestablished dyslipidemia in rats for nonHDL-C at 10 mg/kg of compound was determined; assay type: functional; how it was run: as §1
[14] = tested on: Rattus norvegicus; assay: […] activity in rats at a dose of 30 mg/kg was determined; assay type: functional; how it was run: as §2
[15] = tested on: Rattus norvegicus; assay: […] activity in rats at a dose of 10 mg/kg was determined; assay type: functional; how it was run: as §2
[16] = tested on: Rattus norvegicus; assay: Chronic effect on preestablished dyslipidemia in rats for total cholesterol at 0.3 mg/kg of compound was determined; assay type: functional; how it was run: as §1
[17] = tested on: Rattus norvegicus; assay: Anti hypercholesterolemic activity in rats at a dose of 0.3 mg/kg of compound was determined; assay type: functional; how it was run: as §2
[18] = biological target: T1, Sterol O-acyltransferase 1 (Rattus norvegicus, UniProt O70536); assay: Compound was evaluated for the Acyl coenzyme A:cholesterol acyltransferase inhibition using microsomes isolated from the livers of cholesterol fed rats; set-up: species or system Liver
T1 sequence (O70536 whole entry): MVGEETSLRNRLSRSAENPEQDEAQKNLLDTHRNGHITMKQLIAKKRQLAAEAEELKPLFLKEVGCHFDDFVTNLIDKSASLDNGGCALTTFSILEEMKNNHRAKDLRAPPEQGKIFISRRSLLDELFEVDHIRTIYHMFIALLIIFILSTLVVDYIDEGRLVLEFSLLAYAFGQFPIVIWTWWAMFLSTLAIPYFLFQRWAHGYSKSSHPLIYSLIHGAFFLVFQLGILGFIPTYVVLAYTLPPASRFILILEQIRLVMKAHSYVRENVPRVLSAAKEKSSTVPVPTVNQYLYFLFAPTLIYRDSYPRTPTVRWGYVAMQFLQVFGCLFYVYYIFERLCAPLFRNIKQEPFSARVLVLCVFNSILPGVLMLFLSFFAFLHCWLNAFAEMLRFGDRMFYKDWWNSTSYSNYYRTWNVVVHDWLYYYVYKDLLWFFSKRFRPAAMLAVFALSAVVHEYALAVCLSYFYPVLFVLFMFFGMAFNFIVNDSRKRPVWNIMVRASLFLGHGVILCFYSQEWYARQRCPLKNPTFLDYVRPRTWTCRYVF
How it was run: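 Liver microsomes prepared from cholesterol-fed rats used as ACAT source. IC50 determined from four drug concentrations per assay, in four separate assays, and reported as the mean.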

[19] = tested on: Rattus norvegicus; assay: Chronic effect on preestablished dyslipidemia in rats for nonHDL-C at 0.3 mg/kg of compound was determined; assay type: functional; how it was run: as §1
[20] = tested on: Rattus norvegicus; assay: Chronic effect on preestablished dyslipidemia in rats for nonHDL-C at 3 mg/kg of compound was determined; assay type: functional; how it was run: as §1
[21] = tested on: Rattus norvegicus; assay: […] activity in rats at a dose of 1 mg/kg of compound was determined; assay type: functional; how it was run: as §2
[22] = tested on: Rattus norvegicus; assay: Chronic effect on preestablished dyslipidemia in rats for total cholesterol at 10 mg/kg of compound was determined; assay type: functional; how it was run: as §1
[23] = tested on: Rattus norvegicus; assay: Chronic effect on preestablished dyslipidemia in rats for HDL-C at 30 mg/kg of compound was determined; assay type: functional; how it was run: as §1
[24] = tested on: Rattus norvegicus; assay: Chronic effect on preestablished dyslipidemia in rats for HDL-C at 3 mg/kg of compound was determined; assay type: functional; how it was run: as §1
[25] = tested on: Rattus norvegicus; assay: […] activity in rats at a dose of 100 mg/kg of compound was determined; assay type: functional; how it was run: as §2
[26] = tested on: Rattus norvegicus; assay: Chronic effect on preestablished dyslipidemia in rats for HDL-C at 100 mg/kg of compound was determined; assay type: functional; how it was run: as §1
[27] = biological target: T1, Sterol O-acyltransferase 1; assay: Compound was evaluated for the Acyl coenzyme A:cholesterol acyltransferase inhibition using microsomes isolated from the livers of cholesterol fed rats.; set-up: species or system Liver
How it was run: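 Liver microsomes from cholesterol-fed rats served as the ACAT source. IC50 was determined in four separate assays, each using four drug concentrations, and averaged.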

[28] = tested on: Rattus norvegicus; assay: […] activity in rats at a dose of 10 mg/kg of compound was determined; assay type: functional; how it was run: as §2
[29] = tested on: Rattus norvegicus; assay: Chronic effect on preestablished dyslipidemia in rats for nonHDL-C at 100 mg/kg of compound was determined; assay type: functional; how it was run: as §1
[30] = tested on: Rattus norvegicus; assay: Chronic effect on preestablished dyslipidemia in rats for total cholesterol at 100 mg/kg of compound was determined; assay type: functional; how it was run: as §1
[31] = tested on: Rattus norvegicus; assay: Chronic effect on preestablished dyslipidemia in rats for HDL-C at 10 mg/kg of compound was determined; assay type: functional; how it was run: as §1
[32] = tested on: Rattus norvegicus; assay: […] activity in rats at a dose of 30 mg/kg of compound was determined; assay type: functional; how it was run: as §2

SMILES | Effect [1] [mg/dL] | ED50 [2] [mg/kg] | Effect [3] [mg/dL] | Effect [5] [mg/dL] | Effect [6] [mg/dL] | Effect [8] [mg/dL] | Effect [10] [mg/dL] | Activity [12] | Effect [13] [mg/dL] | Effect [20] [mg/dL] | Activity [21] | Effect [22] [mg/dL] | Effect [23] [mg/dL] | Effect [24] [mg/dL] | other results
CC(C)c1cccc(C(C)C)c1OC(=O)[N-]S(=O)(=O)Oc1c(C(C)C)cccc1C(C)C.[Na+] | 92 | 1.8 | 25 | 47 | 102 | 127 | 91 | 78 | 59 | 53 | 98 | 111 | 44 | 39 | IC50 [4]: 930 nM; Effect [7]: 52 mg/dL; Effect [9]: 11 mg/dL; logD [11]: 2.98; Activity [14]: 50; Activity [15]: 56; Effect [16]: 204 mg/dL; Activity [17]: 142; IC50 [18]: 5300 nM; Effect [19]: 192 mg/dL
CCCCCCCN(CCCCCSc1nc(-c2ccccc2)c(-c2ccccc2)[nH]1)C(=O)Nc1ccc(F)cc1F [LECIMIBIDE] | 217 | 15.2 | 10 | 98 | 234 | 244 | 120 | 122 | 135 | 203 | 158 | 154 | 21 | 14 | Activity [25]: 79; Effect [26]: 32 mg/dL; IC50 [27]: 18 nM; Activity [28]: 77; Effect [29]: 87 mg/dL; Effect [30]: 119 mg/dL; Effect [31]: 18 mg/dL; Activity [32]: 74
